Only some compounds are listed: those with a hit (about 2.2% of all), similar ones and a draw of the others.
M1 ag: agonists of human M1 muscarinic receptor | P11229 | CHO-K1 hM1, Fluo-8 calcium fluorescence, agonist mode; 0% DMSO, 100% acetylcholine EC100 | activation, % at 3 µM | 360,000 compounds, 0.33% hits | AID 588814;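 active = activation above the run's mean compound activation plus 3 SD, cut at about 16% in these data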;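 also: peak over basal fluorescence ratio within a 140 s kinetic read after compound addition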
Target sequence (P11229 whole entry, looked up): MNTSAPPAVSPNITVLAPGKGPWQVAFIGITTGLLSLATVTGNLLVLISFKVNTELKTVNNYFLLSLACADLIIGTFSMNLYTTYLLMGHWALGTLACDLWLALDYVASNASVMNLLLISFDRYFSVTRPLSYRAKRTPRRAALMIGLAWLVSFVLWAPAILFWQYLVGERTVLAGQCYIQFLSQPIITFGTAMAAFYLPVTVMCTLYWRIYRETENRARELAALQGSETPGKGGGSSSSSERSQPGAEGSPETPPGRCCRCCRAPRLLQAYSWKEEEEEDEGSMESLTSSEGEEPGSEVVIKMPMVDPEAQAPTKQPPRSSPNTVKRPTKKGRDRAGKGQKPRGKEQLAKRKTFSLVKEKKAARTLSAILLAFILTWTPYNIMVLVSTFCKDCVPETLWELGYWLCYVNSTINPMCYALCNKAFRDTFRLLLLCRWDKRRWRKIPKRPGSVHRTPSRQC
CHRM5 agonist: CHRM5 agonism in calcium assay. P08912. CHO-K1 hM5 cells, Fluo-8 calcium fluorescence; 0% DMSO wells, 100% maximal acetylcholine response. activation, % at 3 µM. 360,000 compounds, 0.19% hits;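 active = activation above the run's mean over test compounds plus 3 SD, cut at about 23% in these data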;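 also: signal is peak over basal fluorescence ratio across the kinetic read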
M1 antag: blocks human M1 muscarinic receptor; P11229; CHO-K1 hM1, Fluo-8 calcium fluorescence, ACh EC80 antagonist; inhibition, % at 3 µM; 360,000 compounds, 1.3% hits;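 active = percent inhibition above its own plate's cutoff, namely the mean of that plate's compound wells plus 3 SD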;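 also: peak over basal fluorescence ratio during 140 s after agonist addition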
M5 PAM: positive allosteric modulators of human muscarinic M5 receptor. CHO-K1 hM5, Fluo-8 calcium, ACh EC20 PAM; 0% = ACh EC20, 100% = ACh EC100. P08912. 360,000 compounds, 0.3% hits. activation, % at 3 µM;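 active = activation above the run cutoff, the mean activation of all test compounds plus 3 SD, cut at about 18% in these data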
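Probe or stimulus: acetylcholine, EC20 level; Assay system: human M5 receptor in CHO-K1 cells; Schedule: compound preincubation 140 s before EC20 acetylcholine addition; Technique: intracellular calcium via Fluo-8 fluorescence; Dosing: single-point, 3 µM nominal; Read-out basis: percent activation from peak-over-basal fluorescence ratio, scaled EC20-to-EC100 acetylcholine; Repeats: one well per compound, no replicates.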
M1 PAM: positive allosteric modulators of human M1 muscarinic receptor; CHO-K1 hM1, Fluo-8 calcium fluorescence, ACh EC20; 0% = ACh EC20, 100% = maximal ACh; 360,000 compounds, 0.088% hits; activation, % at 3 µM; in the data active = activation above about 19%, passing the limit was not always enough
M5 antag: CHRM5 antagonism in calcium assay. CHO-hM5 cells, Fluo-8 calcium fluorescence, ACh EC80. inhibition, % at 3 µM. 360,000 compounds, 0.59% hits. AID 624040;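 active = inhibition above a per-plate cutoff, the mean of that plate's test compounds plus 3 SD, cut at about 27% in these data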
Numbers stand for hits; i = inactive; nt = no result given; ! = repeats disagree.

SMILES	M1 ag	CHRM5 agonist	M1 antag	M5 PAM	M1 PAM	M5 antag
CCOc1ccc(C(=O)NCCC(=O)NCCCC(=O)O)cc1	i	i	i	i	i	i
CC(=O)Nc1ccc(S(=O)(=O)NC2CC(=O)N(c3ccc4c(c3)OCCO4)C2)cc1 (stereo unspecified)	i	i	i	i	i	i
Cc1nc2nc(SCC(=O)NCCN3CCOCC3)nn2c(C)c1Cc1ccccc1	i	i	i	i	i	i
CCc1ccc(C#CC2=CC(=O)CC(C)(C)C2)cc1	i	i	i	i	i	i
CC(=O)Nc1ccc(CN2CCN(CCc3ccccc3)C(CCO)C2)cc1 (stereo unspecified)	i	i	i	i	i	i
COC(=O)c1ccc(CN2CCN(C3CCCCC3)C(CCO)C2)cc1 (stereo unspecified)	i	i	60	i	i	i
COc1cc(NC(=S)NC2CC(C)(C)NC(C)(C)C2)c(OC)cc1Cl	36.3	i	i	i	i	i
CC(OC(=O)/C(C#N)=C/c1ccc(N(C)C)cc1)C(=O)N(C)Cc1ccccc1 (stereo unspecified)	i	32.2	30.2	i	i	i
C=CC(=O)N=c1sc2ccccc2n1-c1ccccc1	i	i	i	i	i	i
CCN(Cc1cnn(C)c1)C(=O)c1ccc2nc(Cc3cccc(Cl)c3)oc2c1	i	i	i	i	i	i
CCOC(=O)Nc1ccc2c(c1)N(C(=O)CN(CC)CC)c1ccccc1C=C2	i	i	72	i	i	i
O=S(=O)(c1ccccc1C(F)(F)F)N1CCN(c2ncnc3sccc23)CC1	i	i	29.0	i	i	i
CC1(c2ccc([N+](=O)[O-])cc2)NC(=O)N(CC(=O)c2ccc3c(c2)OCO3)C1=O (stereo unspecified)	37	36	i	i	i	i
CCCNC(=O)N1C2=NC(C(=O)OC)=C(C(=O)OC)[C@@H]3N(Cc4ccccc4)c4ccccc4[C@]23C[C@H]1CO	i	i	i	20	i	i
O=C(COC(=O)CCCCCN=C1NS(=O)(=O)c2ccccc21)Nc1ccc(Cl)c(Cl)c1	i	i	i	i	i	44.7
CC(=O)c1c(C)[nH]c(C(=O)OCCCCN2C(=O)c3ccccc3C2=O)c1C	i	i	39.6	i	i	30.9
CN(C)CCNC(=O)/C=N/O	26.3	i	i	i	i	i
O=C1CCCCN1CCCC(=O)N1CCCC(Nc2ccccc2)C1 (stereo unspecified)	i	i	i	27.3	i	i
COc1ccc(CNC(=O)[C@@H]2CC=C[C@@H]3CCN(Cc4ccc(Cl)c(Cl)c4)C(=O)[C@@H]32)cc1	i	i	i	i	i	i
CCn1cc([N+](=O)[O-])c(C(=O)N2N=C(c3ccc4ccccc4c3)CC2c2ccccc2O)n1 (stereo unspecified)	i	i	i	i	i	i
C=CCC1(CC=C)CCCN1C(=O)c1cc(COc2ccc(C)nc2)on1	i	i	55.2	i	i	50.7
CS(=O)(=O)c1ccc(Cl)c(NC(=O)c2cc(=O)[nH]c3ccc(S(=O)(=O)N4CCOCC4)cc23)c1	i	i	i	i	i	i
CC(C)CN(C(=O)CN(C)CC(=O)Nc1ccc(Cl)c(C(F)(F)F)c1)c1c(N)n(CC(C)C)c(=O)[nH]c1=O	i	i	i	i	i	i
CCC1CCCCN1CCCNC(=O)Cn1nc(C)n2nc(-c3ccccc3)cc2c1=O (stereo unspecified)	i	i	i	i	i	i
CS(=O)(=O)N1CCCC(C(=O)Nc2cccc(F)c2)C1 (stereo unspecified)	i	i	i	18.3	32.0	i
SMILES	M1 ag	CHRM5 agonist	M1 antag	M5 PAM	M1 PAM	M5 antag
O=C(NCCCN1CCOCC1)/C(=C/c1ccc(-c2cccc([N+](=O)[O-])c2)o1)NC(=O)c1ccccc1	i	i	i	i	i	i
COc1ccc(-c2cc(C(F)F)n3ncc(C(=O)Nc4cc(C)on4)c3n2)cc1	i	i	i	i	i	i
C[C@H](CO)N1C[C@H](C)[C@@H](CN(C)S(=O)(=O)c2ccccc2)Oc2ccc(NC(=O)NC3CCCCC3)cc2C1=O	i	i	39.0	i	i	i
COc1ccccc1C(CNC(=O)COc1cc(C)ccc1Cl)N1CCCC1 (stereo unspecified)	i	i	62	i	i	i
CC(=NNC(=O)c1ccncc1)c1ccc(O)cc1O	i	i	i	22	i	i
CC(C)c1ccc(NC2CCCN(C(=O)CCN3CCCC3=O)C2)cc1 (stereo unspecified)	i	i	i	i	i	i
CCOC(=O)N1CCN(C(=O)c2cnc(Nc3ccccc3OC)c3ccccc23)CC1	i	i	33.0	i	i	i
COc1ccc(NC(=O)c2ccc(-c3c(C)noc3C)c3ccoc23)cc1	i	i	i	i	i	i
COc1ccc(CNC(=O)c2sc(=O)n(Cc3ccc(C)cc3)c2C)cc1OC	i	i	i	i	i	i
Cc1ccc2cc(NC(=O)c3ccc(C(C)(C)C)cc3)ccc2n1	i	i	i	i	i	27
CC(=O)Nc1ccc(CN2CCN(C3CCCCC3)C(CCO)C2)cc1 (stereo unspecified)	i	i	24	i	i	i
Cc1nc2nc(C)n(CCN3CCOCC3)c(=O)c2c(-c2cccc([N+](=O)[O-])c2)c1C(=O)CCCCCCCCCCN1CCC(c2ccccc2)(c2ccccc2)CC1	i	i	99.8	i	i	95.8
CCN1CCc2c(sc(NC(=O)Nc3ccc(Cl)c(Cl)c3)c2C(N)=O)C1	113.5	76.7	63.3	i	i	58.0
Cc1nn(Cc2ccc(Cl)c(Cl)c2)c(C)c1NC(=O)c1noc2c1CCCCC2	i	i	i	i	27	i
COc1cccc(N2CCN(C(=O)c3ccc(Cl)c(NC4=NC5CS(=O)(=O)CC5S4)c3)CC2)c1 (stereo unspecified)	i	i	i	i	i	i
O=C(OCC(=O)N(C1CCCCC1)C1CCCCC1)c1ccc(Cl)nc1	i	i	i	i	23.6	i
CC(Oc1ccc(C#N)cc1)C(=O)Nc1ccc(-n2cnnn2)cc1 (stereo unspecified)	17	i	i	i	i	i
O=C(OC(c1ccccc1)c1nccc2ccccc12)c1cc([N+](=O)[O-])cc([N+](=O)[O-])c1 (stereo unspecified)	i	i	35	i	i	i
COc1ccccc1NC(=S)N1CCC(c2nc3ccccc3o2)CC1	i	i	i	i	i	i
CCCC1(c2ccccc2)NC(=O)N(CC(=O)Nc2ccc(N3CCOCC3)cc2)C1=O (stereo unspecified)	i	i	i	i	i	i
Cc1ccc(CNC(=O)CCS(=O)(=O)Cc2ccc(C)cc2)cc1	i	i	i	i	i	i
Cc1cc(S(=O)(=O)N2CCN(c3c(C)cccc3C)CC2)ccc1F	i	i	i	i	i	i
O=C1OC(C(=O)NCc2ccccc2)Cc2ccccc21 (stereo unspecified)	i	i	i	i	i	i
O=C(N/N=C/c1c(O)n(Cc2ccco2)c(=O)[nH]c1=O)c1ccccc1	i	i	i	i	i	i
COc1cccc(C(=O)C2CCCN(Cc3ccc(OC)c(Cn4cncn4)c3)C2)c1 (stereo unspecified)	i	i	37.3	i	i	i

Assay outcomes (PubChem BioAssay)
